Assay results as given in PubChem BioAssay AID624068 (Broad Institute, 2012).
Records with an inconclusive call do not appear.

System: S. cerevisiae W303 JC-1 mitochondrial potential, flow cytometry
Test: mitochondrial membrane depolarization in S. cerevisiae W303, mechanism study for C. glabrata antifungal project, flow cytometry, single point, dry powder (AID 624068)
Conditions: at 1 µM; active compounds read high
Procedure, shortened: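 Assay system: S. cerevisiae W303-1a yeast | Input: Starting culture density OD600 0.1 | Buffer or medium: Glucose SD-CSM medium | Probe or stimulus: JC-1 membrane potential dye, 1 µg/mL final | Timing: 90 min pre-growth at 30 °C, 4 h compound exposure | Technique: JC-1 flow cytometry, 488 nm excitation | Control set: Antimycin A 10 µM plus negative controls for calibration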

Structure (SMILES): CCOC(=O)N1C(=O)C2(CCCCC2)N(c2ccc(C)cc2)C1=S
- mitochondrial depolarization score: 27.8
